Source: PubChem (several laboratories)
Only some compounds are listed: those with a hit (about 4% of all), similar ones and a draw of the others.
TAAR1 ag = agonists of human TAAR1; Q96RJ0; CHO RD-HGA16 TAAR1, Fluo-8 calcium fluorescence; vehicle wells 0%, saturating PEA agonist 100%; activation, % at 3 µM; 0.99% of 360,000 active; AID 624467;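 active means activation above the mean activation of all test compounds in the run plus 3 SD, cut at about 38% in these data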
Target sequence (Q96RJ0 whole entry, looked up): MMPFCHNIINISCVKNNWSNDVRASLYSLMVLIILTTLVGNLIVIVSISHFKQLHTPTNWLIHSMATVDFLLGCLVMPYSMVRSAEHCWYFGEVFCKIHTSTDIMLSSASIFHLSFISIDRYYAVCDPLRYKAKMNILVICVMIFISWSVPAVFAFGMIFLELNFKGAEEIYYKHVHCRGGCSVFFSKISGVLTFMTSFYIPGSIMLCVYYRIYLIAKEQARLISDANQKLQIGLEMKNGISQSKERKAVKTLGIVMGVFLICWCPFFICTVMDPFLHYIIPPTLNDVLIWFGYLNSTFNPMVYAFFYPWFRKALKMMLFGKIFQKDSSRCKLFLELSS
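System: CHO-derived RD-HGA16 cells with stable Gα16 and human TAAR1 / Times: 17-24 h plating, Fluo-8 75 min 37 °C, 30 min RT / Technique: calcium-sensitive Fluo-8 signal, excitation 470-495, emission 515-575 nm / Measure: % activation relative to PEA EC100 response / Benchmarks: DMSO and PEA EC100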
OX1R antag-1 = blocks the human orexin 1 receptor. AID 485270. O43613. 1.8% of 330,000 active. inhibition, % at 6.6 µM. OX1R-expressing cells, FRET antagonist read-out; in the data active means inhibition mostly above about 38%, no sharp cut-off; inactive means mostly below about 40%;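 further: 0% = agonist challenge alone and 100% = reference antagonist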
NTR1 agonist = activates human neurotensin receptor 1. NTR1-U2OS beta-arrestin-GFP spot imaging, agonist mode. activation, % at 20 µM. 0.17% of 330,000 active. AID 493036;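 active means activation at or above 40% of the spot to cytoplasm intensity ratio, with at least 20 cells analyzed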;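 further: 0% = DMSO without peptide and 100% = 100 nM NTR1 peptide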
Target sequence (P30989 whole entry, looked up): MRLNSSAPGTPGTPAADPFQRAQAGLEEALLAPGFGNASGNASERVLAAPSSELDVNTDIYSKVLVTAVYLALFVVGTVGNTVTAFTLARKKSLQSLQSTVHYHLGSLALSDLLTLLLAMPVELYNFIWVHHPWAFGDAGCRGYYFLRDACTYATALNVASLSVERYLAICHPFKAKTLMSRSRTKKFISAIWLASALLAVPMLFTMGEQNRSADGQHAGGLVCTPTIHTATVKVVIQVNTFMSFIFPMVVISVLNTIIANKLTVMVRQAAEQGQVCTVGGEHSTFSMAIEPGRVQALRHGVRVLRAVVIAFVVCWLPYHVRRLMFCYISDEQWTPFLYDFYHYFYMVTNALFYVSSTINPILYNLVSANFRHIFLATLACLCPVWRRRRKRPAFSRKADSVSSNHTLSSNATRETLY
OX1R antag-2 = human HCRTR1 antagonism. CHO/OX1R cells, Fluo-8 calcium fluorescence, orexin A. AID 434989. 0.43% of 330,000 active. inhibition, % at 5 µM;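 active means inhibition above its plate's threshold, mean inhibition of all tested compounds on the plate plus 3 SD, cut at about 37% in these data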;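 further: 0% = orexin A challenge wells and 100% = SB-334867-A antagonist wells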
CHO parental Ca = counter-screen: ATP calcium response change in parental CHO cells; parental CHO-K1, ATP-induced calcium, Fluo-8 fluorescence; inhibition, % at 5.6 µM; 0.63% of 330,000 active; AID 463079;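 active means inhibition above that plate's mean sample inhibition plus 3 SD, cut at about 26% in these data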;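 further: 0% = ATP-challenged DMSO wells and 100% = DMSO wells without ATP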
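test system = CHO parental line | reagent = ATP stimulus | measured by = intracellular calcium via Fluo-8 no-wash fluorescent dye | control set = ATP and no-ATP DMSO wells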
TAAR1 antagonist = human TAAR1 antagonism; CHO RD-HGA16 TAAR1, Fluo-8 calcium fluorescence, antagonist; 1.5% of 360,000 active; Q96RJ0; inhibition, % at 3 µM; AID 624466;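 active means inhibition above a per-plate cutoff, the mean inhibition of test compounds on that plate plus 3 SD, cut at about 49% in these data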;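 further: 0% = DMSO plus EC80 beta-PEA response and 100% = DMSO alone without agonist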
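Material: RD-HGA16 CHO cells with stable hTAAR1 and Gα16; Dosing: single nominal final test compound concentration of 3 µM; Schedule: seeding 17-24 h prior, 75-min 37 °C, 30-min RT dye loading; Detection: kinetic Fluo-8 calcium fluorescence measurement; Measure: % inhibition from peak post-agonist over basal fluorescence ratio; Benchmarks: vehicle and agonist controls.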
The depositor's hits bear a star; x = no result given.

SMILES | TAAR1 ag | OX1R antag-1 | NTR1 agonist | OX1R antag-2 | CHO parental Ca | TAAR1 antagonist
Clc1nssc1=Nc1ccc(Br)cc1 | 41.9* | x | x | x | x | 32.3
COc1ccc(OC[C@@H](O)CNC(=O)c2cccc3c2C(=O)c2ccc(Cl)cc2S3(=O)=O)cc1 | 25.0 | 42.5* | 1.1 | -21.6 | -35.4 | 34.6
CCN(Cc1ccccc1)S(=O)(=O)c1ccc(C(=O)N(CCCN(C)C)c2nc3cc4c(cc3s2)OCCO4)cc1 | 36.1 | 5.6 | 31.4 | -27.6 | -13.2 | 4.9
CCNC(=O)CC1C(=O)N(c2ccccc2)C(=O)N1CCOC (stereo not given) | 5.4 | -1.3 | -1.9 | 5.4 | -9.2 | -25.7
O=C(O)c1ccccc1-c1c2cc(I)c(=O)c(I)c-2oc2c(I)c(O)c(I)cc12 | 136.4* | 38.5 | -3.1 | 79.0* | 77.9* | 82.9*
Cc1ccccc1OCCn1c(=O)oc2ccccc21 | 17.1 | 24.9 | 1.3 | -2.8 | 3.5 | 26.5
Cn1c(CC(=O)Nc2ccccc2Cl)nnc1SCC(=O)NC1CCCCC1 | 1.2 | 5.9 | 0.5 | -8.5 | -3.7 | -10.2
O=C(CCN1C(=O)/C(=C\c2ccccc2)SC1=S)NNC(=O)c1cccnc1 | 17.3 | 18.7 | 3.2 | -17.9 | -5.1 | 53.8*
CCc1ccc2[nH]c(=O)c(CN(Cc3ccccc3OC)Cc3nnnn3Cc3ccco3)cc2c1 | 12.8 | 48.0 | 12.4 | -19.9 | -21.2 | 39.6
CSc1nc(O)c(N=Nc2ccc(F)cc2F)c(=O)[nH]1 | 0.3 | 45.1* | -1.0 | -12.0 | -5.2 | -7.8
CCOc1cc(/C=N/NC(=O)c2cccc([N+](=O)[O-])c2)ccc1OS(=O)(=O)c1ccccc1 | 2.0 | 17.3 | -0.2 | 0.1 | -6.0 | 52.4*
Nc1ccc2ccc(N)cc2c1 | 2.9 | x | x | x | x | -2.6
CCN(CC)c1ccc(C(=O)N/N=C/c2ccccc2OC(F)F)cc1 | -1.6 | 74.3* | 2.5 | 14.4 | -25.4 | 26.8
c1ccc(-c2nnc(SCc3nc4ccccc4[nH]3)n2Cc2ccco2)cc1 | 6.2 | 29.7 | 1.1 | -32.5 | -24.5 | 11.4
Cc1ccc(-n2c3nc(=O)n(C)c(=O)c-3cc3ccccc32)cc1 | -0.6 | 49.5* | 1.8 | -9.8 | -17.6 | -21.9
CCOc1ccc(NC(=O)CCN2C(=O)C3CCCCC3C2=O)cc1OCC (stereo not given) | 1.1 | -1.9 | -0.2 | -28.0 | -21.3 | 5.2
O=C(Nc1cccc(C(F)(F)F)c1)c1csc(-c2ccncc2)n1 | -1.4 | 26.1 | 1.6 | -52.9 | -23.2 | 16.3
COc1ccc(N(S(=O)(=O)c2ccccc2)S(=O)(=O)c2ccccc2)c(N)c1 | 12.8 | 20.2 | -0.6 | -4.0 | -11.4 | 50.6*
O=C(N[C@H](C(=O)N1CCC[C@H]1C(=O)NC1CCCC1)c1ccccc1)c1ccc(Cl)c(Cl)c1 | -2.7 | x | x | x | x | 0.0
COc1cc2c3nnc(-c4ccccc4)c-3cn(Cc3ccc(F)cc3)c2cc1OC | 6.3 | 15.9 | 12.0 | -11.9 | -11.8 | -7.6
O=C(N[C@@H](Cc1cccnc1)C(=O)N1CCC[C@H]1C(=O)NC1CCCC1)C1CCCC1 | 0.2 | x | x | x | x | -2.5
CCCCn1nc(C(=O)Nc2ccc(-n3cnnn3)cc2)c2ccccc2c1=O | 23.5 | 4.9 | 3.3 | -15.5 | -13.5 | 51.5*
Cc1cc(C(=O)CSc2nc3ccccc3o2)c(C)n1C1CC1 | -1.3 | 33.1 | 0.5 | 40.7* | 5.8 | 26.3
O=C(CN(C(=O)CNC(=O)c1ccco1)c1ccc(F)cc1)NC1CCCC1 | 2.9 | 13.8 | 1.0 | -20.2 | -6.4 | -9.6
CC(NC(=O)COC(=O)c1cn(-c2ccccc2)nc1-c1cccs1)c1ccccc1 (stereo not given) | 9.1 | 64.0* | 5.9 | 10.4 | -6.9 | 19.7
SMILES | TAAR1 ag | OX1R antag-1 | NTR1 agonist | OX1R antag-2 | CHO parental Ca | TAAR1 antagonist
COc1ccc(C(=O)OCc2c(-c3cccc(OC)c3)ncc3ccccc23)cc1 | 4.2 | 12.2 | 1.4 | -11.5 | -33.2 | 11.0
Cc1onc(-c2c(Cl)cccc2Cl)c1C(=O)N1CCCc2ccccc21 | -2.2 | 54.6* | 4.0 | 33.4 | -23.2 | -12.9
COc1cc(C(=O)OC(C)C(=O)NC2CCCCC2C)c([N+](=O)[O-])cc1OC (stereo not given) | -0.6 | 30.3 | 0.0 | -8.6 | -26.6 | -7.0
O=c1c2ccccc2sn1-c1nccs1 | 46.6* | x | x | x | x | 35.3
COc1cccc(N2CCN(C(=O)c3cn(Cc4ccccc4)nc3-c3cccnc3)CC2)c1 | 8.2 | 4.2 | 2.5 | -16.1 | -14.6 | -7.7
CN1CCN(CCCNC(=O)c2ccc(/C=C3/Sc4ccccc4N(Cc4cccc(Cl)c4)C3=O)cc2)CC1 | 36.2 | x | x | x | x | 56.6*
NC(=O)COC(=O)CNC(=O)c1cc(Cl)cc([N+](=O)[O-])c1 | 5.6 | 53.4* | -0.5 | -14.7 | 0.7 | 20.7
CCOc1ccccc1NC(=O)C1CCCN(S(=O)(=O)c2cccc3nsnc23)C1 (stereo not given) | 12.7 | 55.3 | 1.5 | -6.9 | -20.9 | 18.6
CC1=C(C)/C(=N/OC(=O)c2cccc([N+](=O)[O-])c2)C=CC1=O | x | 73.5* | -1.7 | 16.8 | 1.3 | x
O=C(CN1CCCCC1)Nc1nc(-c2ccc(Cl)cc2)cs1 | 2.3 | x | x | x | x | -11.6
Cn1c2c(c(=O)n(C)c1=O)CN(Cc1ccccc1)CN2 | 2.7 | x | x | x | x | -15.9
Cc1cc(C)cc(NC(=O)CS(=O)(=O)c2cccc3nsnc23)c1 | 0.1 | 36.1 | 0.0 | -11.5 | 0.7 | -11.4
Cc1ccccc1-n1c(SCc2csc(Nc3ccccc3)n2)nnc1-c1cccnc1 | 2.5 | 69.3* | 6.5 | 2.4 | -18.3 | 1.7
COC(C[C@@H](O)[C@@H](C)[C@H](O)COCc1ccccc1)OC | 13.5 | x | 0.1 | x | x | 5.7
Cc1ccc(C(=O)Nc2ccccc2C(=O)NC(Cc2c[nH]c3ccccc23)C(=O)O)cc1 (stereo not given) | 2.8 | 49.9* | 3.0 | -19.9 | -20.2 | -11.9
N#CCC(=O)Nc1ccc(C(=O)NCCc2c[nH]c3ccccc23)cc1 | -5.2 | -15.4 | -1.7 | 7.9 | 0.7 | 4.5
C(=C1/CCCC2=C1Nc1ncnn1C2c1ccccc1)/c1ccccc1 (stereo not given) | x | 13.7 | 72.8* | -9.2 | 16.8 | x
CC(=O)N1CCOc2ccc(S(=O)(=O)Nc3cccc(C)c3)cc21 | 4.1 | 9.5 | -0.8 | -19.1 | -12.3 | -7.7
CCCCn1cnc2c(c(-c3ccccc3)c(-c3ccccc3)n2Cc2ccco2)c1=N | 34.6 | 4.3 | 39.2 | -17.3 | -15.5 | -13.0
CC(C)c1nnc(NC(=O)C2c3ccccc3Oc3ccccc32)s1 | 42.4* | 1.7 | 2.4 | -12.0 | -8.8 | -2.0
COc1ccc(Cc2cc(NCc3ccccc3)c3ncn(C(C)C)c3c2)cc1 | 38.1* | 8.7 | 11.8 | -46.1 | -27.6 | 15.8
O=C1c2ccccc2C(=O)N1Nc1ccc([N+](=O)[O-])cc1[N+](=O)[O-] | 1.4 | 68.0* | 0.2 | -21.3 | -7.0 | 12.4
Cn1c(=O)c2cc(NCc3ccccc3)nnc2n(C)c1=O | 10.1 | 48.0* | 1.8 | -17.1 | -9.2 | 2.0
CCCCSc1cnn(-c2ccccc2)c(=O)c1SCCCC | 5.0 | 2.0 | 8.2 | -25.0 | 29.6* | 11.6
Clc1ccccc1-c1nc(N/N=C/c2cccnc2)c2ccccc2n1 | 8.2 | 22.1 | 4.3 | -37.0 | -39.3 | 30.4
CCOC(=O)C(Cc1ccc(NC(=O)/C(=C\c2ccccc2)NC(=O)c2ccccc2)cc1)N1C(=O)c2ccccc2C1=O (stereo not given) | 5.1 | 5.6 | 0.8 | -6.2 | -2.5 | 18.9
